Results taken from ChEMBL document CHEMBL2021838, “Solvent effect on copper-catalyzed azide-alkyne cycloaddition (CuAAC): synthesis of novel triazolyl substituted quinolines as potential anticancer agents” (Bioorg Med Chem Lett, 2012).

Assays:
K562 [1] = assay: Antiproliferative activity against human K562 cells assessed as cell growth inhibition at 1 uM after 24 hrs by MTT assay; type: functional; settings: K562, 24 h, read-out: GI
Outline: (§1)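 MTT viability assay. Cells seeded at 5 × 10³ per well and cultured with or without compound for 24 h. MTT (5 mg/ml in PBS) was then added in fresh medium and incubated 2 h at 37 °C, followed by DMSO and 1 min agitation. Absorbance was read at 570 nm. Percent inhibition of proliferation was calculated relative to the untreated control. Dose-response used […].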

K562 [2] = assay: Antiproliferative activity against human K562 cells assessed as cell growth inhibition at 10 uM after 24 hrs by MTT assay; type: functional; settings: K562, 24 h, read-out: GI; outline: as §1
MDA-MB-231 [3] = assay: Antiproliferative activity against human MDA-MB-231 cells assessed as cell growth inhibition at 10 uM after 24 hrs by MTT assay; type: functional; settings: MDA-MB-231, 24 h, read-out: GI; outline: as §1
MDA-MB-231 [4] = assay: Antiproliferative activity against human MDA-MB-231 cells assessed as cell growth inhibition at 1 uM after 24 hrs by MTT assay; type: functional; settings: MDA-MB-231, 24 h, read-out: GI; outline: as §1
K562 [5] = assay: Antiproliferative activity against human K562 cells assessed as cell growth inhibition after 24 hrs by MTT assay; type: functional, cell-based; settings: K562, 24 h; outline: as §1
K562 [6] = assay: Antiproliferative activity against human K562 cells assessed as cell growth inhibition at 0.01 uM after 24 hrs by MTT assay; type: functional; settings: K562, 24 h, read-out: GI; outline: as §1
K562 [7] = assay: Antiproliferative activity against human K562 cells assessed as cell growth inhibition at 0.5 uM after 24 hrs by MTT assay; type: functional; settings: K562, 24 h, read-out: GI; outline: as §1
K562 [8] = assay: Antiproliferative activity against human K562 cells assessed as cell growth inhibition at 0.1 uM after 24 hrs by MTT assay; type: functional; settings: K562, 24 h, read-out: GI; outline: as §1
MDA-MB-231 [9] = assay: Antiproliferative activity against human MDA-MB-231 cells assessed as cell growth inhibition at 0.1 uM after 24 hrs by MTT assay; type: functional; settings: MDA-MB-231, 24 h, read-out: GI; outline: as §1
MDA-MB-231 [10] = assay: Antiproliferative activity against human MDA-MB-231 cells assessed as cell growth inhibition at 0.5 uM after 24 hrs by MTT assay; type: functional; settings: MDA-MB-231, 24 h, read-out: GI; outline: as §1
MDA-MB-231 [11] = assay: Antiproliferative activity against human MDA-MB-231 cells assessed as cell growth inhibition at 0.01 uM after 24 hrs by MTT assay; type: functional; settings: MDA-MB-231, 24 h, read-out: GI; outline: as §1
MDA-MB-231 [12] = assay: Antiproliferative activity against human MDA-MB-231 cells assessed as cell growth inhibition after 24 hrs by MTT assay; type: functional, cell-based; settings: MDA-MB-231, 24 h; outline: as §1

SMILES | inhibition of growth at 1 µM (K562 [1]) | inhibition of growth at 10 µM (K562 [2]) | inhibition of growth at 10 µM (MDA-MB-231 [3]) | inhibition of growth at 1 µM (MDA-MB-231 [4]) | further results
c1ccc(-c2cn(-c3cc4nnnn4c4ccccc34)nn2)cc1 | 20.6% | 29.9% | 56% | 52.5% | 
Cc1ccc(-c2cn(-c3cc4nnnn4c4ccccc34)nn2)cc1 | 20.6% | 44.1% | 54% | 47.7% | 
c1ccc(CCc2cn(-c3cc4nnnn4c4ccccc34)nn2)cc1 | 26.7% | 38.1% | 60.8% | 50.5% | 
OCc1cn(-c2cc3nnnn3c3ccccc23)nn1 | 21.8% | 36.9% | 46.8% | 45.8% | 
OCCCc1cn(-c2cc3nnnn3c3ccccc23)nn1 | 47.1% | 52.4% | 46.1% | 42% | IC50 (K562 [5]): 4600 nM; inhibition of growth at 0.01 µM (K562 [6]): 9%; inhibition of growth at 0.5 µM (K562 [7]): 30%; inhibition of growth at 0.1 µM (K562 [8]): 22%
ClCCCc1cn(-c2cc3nnnn3c3ccccc23)nn1 | 19.9% | 35.2% | 70.1% | 60.2% | inhibition of growth at 0.1 µM (MDA-MB-231 [9]): 24%; inhibition of growth at 0.5 µM (MDA-MB-231 [10]): 46%; inhibition of growth at 0.01 µM (MDA-MB-231 [11]): 11%; IC50 (MDA-MB-231 [12]): 800 nM
CCCCc1cn(-c2cc3nnnn3c3ccccc23)nn1 | 28.2% | 34.1% | 57.1% | 55.3% | 
CCCCCCc1cn(-c2cc3nnnn3c3ccccc23)nn1 | 19.1% | 37.4% | 53.4% | 49.7% | 
CCCCCc1cn(-c2cc(-n3cc(CCCCC)nn3)c3ccccc3n2)nn1 |  | < 30% | < 30% |  | 
ClCCCc1cn(-c2cc(-n3cc(CCCCl)nn3)c3ccccc3n2)nn1 |  | < 30% | < 30% |  | 
CCCCc1cn(-c2cc(-n3cc(CCCC)nn3)c3ccccc3n2)nn1 |  | < 30% | < 30% |  | 
CCCCCCc1cn(-c2cc(-n3cc(CCCCCC)nn3)c3ccccc3n2)nn1 |  | < 30% | < 30% |  | 
